Assays:
MDA-MB-231 = experiment: Antiproliferative activity against human MDA-MB-231 cells after 48 hrs by SRB assay; format: functional, cell-based; conditions: MDA-MB-231, 48 h
Outline: (§1)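 Human breast tumor T47D and MDA-MB-231 cells (ATCC) were treated with compounds for 48 h, and proliferation/viability was measured. […] Cycloheximide and rotenone served as positive controls.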

T47D = experiment: Antiproliferative activity against human T47D cells after 48 hrs by SRB assay; format: functional, cell-based; outline: as §1
[1] = Inhibition of hypoxia-induced HIF-1 activation in human T47D cells by luciferase reporter gene assay; format: cell-based
Outline: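 T47D cells carrying the reporter were incubated under hypoxia (1% O2) for 16 h while exposed to a range of compound concentrations. […] Cycloheximide and rotenone served as positive controls.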

| IC50 (MDA-MB-231) | IC50 (T47D) | IC50 [1] | Structure (SMILES) |
| --- | --- | --- | --- |
| > 10 µM | > 10 µM |  | CC1=C(CC/C(C)=C/CC/C(C)=C/C[C@@H](O)C2=CC(=O)OC2)C(C)(C)CCC1 |
| > 10 µM | > 10 µM |  | CC(=O)CCCC(C)(C)C(=O)CC/C(C)=C/CC/C(C)=C/CCC1=CC(=O)OC1O (configuration not stated) |
| > 10 µM | > 10 µM |  | CC1=C(CC/C(C)=C/CC/C(C)=C/CCC2=CC(=O)OC2O)C(C)(C)CCC1O (configuration not stated) |
| > 10 µM | > 10 µM | 7.1 µM | C=C(CCC1=C(C)CCCC1(C)C)C(O)CC/C(C)=C/CCC1=CC(=O)OC1O (configuration not stated) |
| > 10 µM | > 10 µM | 3.2 µM | CC1=C(CC/C(C)=C/CC/C(C)=C/C[C@@H](O)C2=CC(=O)OC2)C(C)(C)C(=O)CC1 |
| > 10 µM | > 10 µM | 3.5 µM | CC(=O)O[C@H](C/C=C(\C)CC/C=C(\C)CCC1=C(C)CCC(=O)C1(C)C)C1=CC(=O)OC1 |
| > 10 µM | > 10 µM | 6.2 µM | CC1=C(CC/C(C)=C/CC/C(C)=C/CCC2=CC(=O)OC2O)C(C)(C)C(=O)CC1 (configuration not stated) |
| > 10 µM | > 10 µM |  | CC1=C(CCC(C)(O)/C=C/C/C(C)=C/CCC2=CC(=O)OC2O)C(C)(C)CCC1 (configuration not stated) |
| > 10 µM | > 10 µM |  | C=C1CCCC(C)(C)C1(O)CC/C(C)=C/CC/C(C)=C/CCC1=CC(=O)OC1O (configuration not stated) |
| > 10 µM | > 10 µM |  | CC1=C(CC/C(C)=C/CC/C(C)=C/CCC2=CC(=O)OC2O)C(C)(C)CCC1=O (configuration not stated) [ACANTHOLIDE B] |

| Structure (SMILES) | IC50 (MDA-MB-231) | IC50 (T47D) | IC50 [1] |
| --- | --- | --- | --- |
| CC1=C(CC/C(C)=C/CC/C(C)=C/CCC2=CC(=O)OC2O)C(C)(C)CCC1 (configuration not stated) [LUFFARIELLOLIDE] | 4.5 µM | 5.1 µM | 3.6 µM |
